Screening data: PubChem, Johns Hopkins Ion Channel Center
A selection: hits, their analogues and other compounds. The true share with any hit is near 3.5%.
RGS4 block = RGS4 inhibitors, primary screen, cell-based, HEK293 M3R inducible RGS4, calcium flux; B-score at 10 µM; 310,000 compounds, 0.45% hits; Regulator of G-protein signaling 4 (Homo sapiens), P49798; AID 463165, 2010; Fluo-4 calcium flux; hits give high values; triggered by carbachol at its EC20;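 active means B-score, a plate-corrected calcium signal, over three deviations above library mean, with baseline fluorescence within five deviations of library mean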;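 further: RGS4 expression induced by doxycycline in cells with stable M3 receptor; B-score is computed from the integrated fluorescence ratio over baseline after carbachol; higher B-score means a larger calcium signal and so more RGS4 inhibition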
Target sequence (P49798 whole entry, looked up): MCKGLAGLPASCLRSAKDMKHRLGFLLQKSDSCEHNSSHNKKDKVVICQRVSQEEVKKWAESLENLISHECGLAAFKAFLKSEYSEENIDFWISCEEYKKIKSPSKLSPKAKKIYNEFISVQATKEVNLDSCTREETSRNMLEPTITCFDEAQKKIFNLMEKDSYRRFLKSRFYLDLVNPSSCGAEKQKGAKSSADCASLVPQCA
MrgX1 allo act = positive allosteric modulators of MrgX1, primary screen, HEK293 cells, Fluo-4 calcium flux | FDSS; hits give high values | Mas-related G-protein coupled receptor member X1 (Homo sapiens), Q96LB2 | 310,000 compounds, 0.63% hits | B-score at 10 µM;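 active means plate-corrected calcium response at least 3 library SD above typical, normal starting fluorescence, not activating the receptor alone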;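 further: compound read alongside a low EC10 to EC30 dose of BAM8-22 agonist; peak minus trough fluorescence over baseline measured at the second addition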
Target sequence (Q96LB2 whole entry, looked up): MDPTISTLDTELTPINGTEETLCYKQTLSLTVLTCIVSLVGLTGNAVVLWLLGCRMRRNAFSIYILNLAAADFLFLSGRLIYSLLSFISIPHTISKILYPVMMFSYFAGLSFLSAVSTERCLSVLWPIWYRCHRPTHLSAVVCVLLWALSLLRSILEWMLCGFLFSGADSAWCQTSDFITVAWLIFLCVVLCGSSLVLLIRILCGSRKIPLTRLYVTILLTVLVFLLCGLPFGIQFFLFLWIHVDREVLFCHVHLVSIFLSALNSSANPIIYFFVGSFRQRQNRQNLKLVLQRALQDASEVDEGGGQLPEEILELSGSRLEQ
MrgX1 agonist = agonists of human MrgX1 receptor, primary screen, HEK293 cells, Fluo-4 calcium flux. Fluo-4 calcium fluorescence, agonist mode; hits give high values. 310,000 compounds, 0.44% hits. AID 588627, 2011. B-score at 10 µM. Mas-related G-protein coupled receptor member X1 (Homo sapiens), Q96LB2;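 active means calcium response B-score plate-corrected fluorescence ratio at least 3 library SD, with starting fluorescence B-score inside 5 SD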
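System – MrgX1-expressing HEK293 cells · Incubation – cells plated overnight, dye loaded 0.5 h 37 °C, 0.5 h room temperature · Technique – kinetic Fluo-4 NW fluorescence of intracellular calcium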
MrgX1 antag = antagonists of human MrgX1 receptor, primary screen, HEK293 cells, Fluo-4 calcium flux; Mas-related G-protein coupled receptor member X1 (Homo sapiens), Q96LB2; BAM8-22 antagonism; hits give low values; B-score at 10 µM; 310,000 compounds, 1.3% hits;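 active means calcium-response B-score plate-corrected more than 3 library SD below zero, starting fluorescence within 5 deviations, no agonist response on first addition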;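 further: peak minus trough fluorescence over baseline after final BAM8-22 challenge near maximal dose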
RGS4 act = RGS4 potentiators or activators, primary screen, cell-based, HEK293 M3R inducible RGS4, calcium flux | carbachol calcium flux Fluo4; hits give low values | B-score at 10 µM | 310,000 compounds, 0.92% hits | AID 463111, 2010;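 active means B-score of the integrated calcium signal more than 4 SD below the library mean, with starting fluorescence not abnormally high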;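 further: negative B-score means reduced calcium response which marks RGS4 activation or potentiation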
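Assay system: Inducible-RGS4 HEK293 cells carrying M3 receptor | Schedule: Compound preincubation 20 min at room temperature before agonist | Signal: Kinetic calcium fluorescence imaging with Fluo4-AM dye, 2 µM | Read-out basis: B score from integrated fluorescence ratio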
RGS4 block valid = enhanced carbachol calcium response, M3R/RGS4 cells, RGS4 inhibitor project, cell-based, validation screen, HEK293 M3R/RGS4, calcium flux; shares compounds with RGS4 block; carbachol calcium Fluo-4 fluorescence; carbachol added at its EC20; 0 = buffer wells, 100 = carbachol control; AID 492999, 2010; calcium response, % at 10 µM; 1,700 compounds, 65% hits;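 active means duplicate-averaged calcium response above the buffer-only control mean plus 5 SD of those controls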;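 further: integrated fluorescence ratio F max minus min over baseline F0; higher response in RGS4-induced cells means RGS4 inhibition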
RGS4 uninduced = carbachol calcium response in non-induced M3R cells, confirmation, counter-screen for RGS4 inhibitor project, cell-based, HEK293 M3R; shares compounds with RGS4 block; carbachol calcium Fluo-4; submaximal (EC20) carbachol stimulus; buffer wells 0%, carbachol control wells 100%; activity (percent), % at 10 µM; 1,900 compounds, 20% hits; call rule not given here;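 further: RGS4 induction absent so cells express M3R without RGS4; higher means more calcium signal and flags a non-specific hit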
M3R basal Ca ctr = signal in non-induced cells without carbachol, RGS4 inhibitor counter-screen; shares compounds with RGS4 block; calcium response (agonist-mode artifact), % at 10 µM; HEK293 M3R/RGS4 non-induced, Fluo-4 calcium, no carbachol; normalised: buffer wells 0%, carbachol wells 100%; 1,900 compounds, 22% hits;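 active means duplicate-averaged calcium rise in uninduced cells above buffer wells' mean plus 5 SD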
* marks the source's active call; other numbers are inactive results; i = inactive; . = not tested or not shown.

SMILES | RGS4 block | MrgX1 allo act | MrgX1 agonist | MrgX1 antag | RGS4 act | RGS4 block valid | RGS4 uninduced | M3R basal Ca ctr
NC(=O)NC1CCCc2c1[nH]c1ccc(Cl)cc21 (stereo unspecified) | 5.3* | i | i | i | i | 8.5%* | i | i
CCOC(=O)c1sc(=NC(=O)c2ccccc2)n(C)c1C | i | i | i | i | i | . | . | .
COc1ccc(OC)c(S(=O)(=O)N2CCCC(C(=O)N3CCCCCC3)C2)c1 (stereo unspecified) | i | i | i | i | i | i | i | 14%*
Cc1cc2cc(C(c3nnnn3Cc3ccco3)N3CCc4ccccc4C3)c(=O)[nH]c2cc1C (stereo unspecified) | i | i | i | i | i | i | i | 39%*
O=C(O)COc1ccc(/C=C/C(=O)c2ccc3ccccc3c2)cc1 | 4.8* | i | i | i | i | i | i | i
O=C(Nc1ccc2c(c1)OCO2)Nc1ccc2c(c1)OCO2 | i | i | i | i | i | . | . | .
Cc1ccc(N(CCC#N)C(=O)COC(=O)C2=COCCO2)cc1 | i | i | i | i | i | . | . | .
Nn1c(-c2cccs2)nc2sc3c(c2c1=O)CCCC3 | i | i | i | i | i | . | . | .
O=c1[nH]c(NNC(=S)NCc2ccccc2)nc2c1C1(CCCCC1)Cc1ccccc1-2 | 13* | i | i | i | i | 30%* | i | i
COC(=O)C1CN(C(=O)C(C)Oc2ccc(C)c(C)c2)c2ccccc2O1 (stereo unspecified) | i | i | i | i | i | . | . | .
CCO[C@H]1OC(C(=O)N2CCN(Cc3ccccc3)CC2)=C[C@@H](c2coc3ccccc3c2=O)[C@@H]1CCCO | i | i | i | i | i | . | . | .
Cc1cccc(Nc2nc(N3CCCCC3)nc(N3CCCCC3)n2)c1 | 9.7* | i | i | i | i | 48%* | 55%* | i
CCOC(=O)N1CCc2c(sc3c2c(=O)n(Cc2ccccc2)c(=O)n3Cc2cccc(C)c2)C1 | 6.8* | i | i | i | i | 32%* | 38%* | i
CCN(CC)c1ccc(/C=C2/C(=O)c3ccc(C(=O)O)cc3C2=O)cc1 | . | i | i | i | . | . | . | .
CC(=O)c1cc(CC=C(C)C)c(O)c(CC=C(C)C)c1O | i | i | i | i | i | . | . | .
CCN(CC)CCN(C(=O)c1ccc2c(c1)CCCC2)c1nc2cc(OC)c(OC)cc2s1 | 5.3* | i | i | i | i | i | i | i
CCOc1ccccc1N1CCN(Cc2cn[nH]c2-c2ccc(F)cc2)CC1 | 6.8* | i | i | i | i | 44%* | 44%* | i
NS(=O)(=O)c1ccc(CCNC(=O)CCC2COc3ccccc3O2)cc1 (stereo unspecified) | i | i | i | i | i | . | . | .
CCCc1nnc(NC(=O)CCC(=O)NC2CCCCCC2)s1 | i | i | i | i | i | . | . | .
COc1cc(/C=C2\SC(=S)N(C(C(=O)O)c3ccccc3)C2=O)ccc1O (stereo unspecified) | i | i | i | i | i | . | . | .
O=[N+]([O-])c1ccc(O)c(/C=N/NC(=S)Nc2ccc(Cl)cc2Cl)c1 | 14* | i | i | i | i | 18%* | i | i
COc1cc(C(=O)Nc2nnc(C)s2)c([N+](=O)[O-])cc1OC | i | i | i | i | i | . | . | .
NNc1nc(Nc2ccc([N+](=O)[O-])cc2)nc(N2CCCCCC2)n1 | 5.7* | i | i | i | i | i | i | i
O=C(Nc1ncc2c(n1)-c1ccccc1OC2)c1ccc(F)cc1 | i | i | i | i | i | . | . | .
O=C(NCC1CCCO1)c1ccc2c(c1)S(=O)(=O)c1ccccc1C2=O (stereo unspecified) | i | i | i | i | i | . | . | .
CCCN1CCc2c(sc(NC(=O)Cc3ccc(F)cc3)c2C(N)=O)C1 | i | i | i | i | i | . | . | .
COc1ccc(S(=O)(=O)N2CCN(C(=O)COc3ccc(C)c(C)c3)CC2)cc1OC | i | i | i | i | i | . | . | .
NNc1ncnc2c1cnn2-c1ccccc1 | i | i | i | i | i | . | . | .
CC(C)CC(=O)N/C(N)=N/c1nc2ccccc2o1 | i | i | i | i | i | . | . | .
